Laboratory results reported in ChEMBL document CHEMBL1275600, “Prophylactic activity of intramuscular peramivir in mice infected with a recombinant influenza A/WSN/33 (H1N1) virus containing the H274Y neuraminidase mutation” (Antimicrob Agents Chemother, 2010).
Calls of active or inactive are those of the source. The calls are words filed in the database; no cut-off is given here.

Key:
[1] = test system: Influenza A virus; assay: Antiviral activity against oseltamivir-resistant Influenza A/WSN/33 (H1N1) virus expressing neuraminidase H274Y mutant gene infected in BALB/c mouse assessed as survival of mouse at 45 mg/kg, im administered as single dose; type: functional, organism-based; set-up: dose 45 mg/kg; conditions: A/WSN/1933(H1N1)
Outline: (§1)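 Male BALB/c mice, 6–8 weeks old and 20–25 g, were randomized by weight, 4 per cage, in groups of 12. Drug at 50 mg/ml in saline buffered to pH 3.0 was given by IM hip injection, first dose 1 h before challenge. Mice were infected intranasally under isoflurane with 8 × 10^3 PFU of cell-grown recombinant virus in 30 μl PBS. Mortality was recorded daily for 14 days.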

[2] = test system: Influenza A virus; assay: Antiviral activity against oseltamivir-resistant Influenza A/WSN/33 (H1N1) virus expressing neuraminidase H274Y mutant gene infected in BALB/c mouse assessed as survival of mouse at 90 mg/kg, im administered as single dose; type: functional, organism-based; set-up: dose 90 mg/kg; conditions: A/WSN/1933(H1N1); outline: as §1
[3] = test system: Influenza A virus; assay: Antiviral activity against oseltamivir-resistant Influenza A/WSN/33 (H1N1) virus expressing neuraminidase H274Y mutant gene infected in BALB/c mouse assessed as survival of mouse at 45 mg/kg, im once daily for 5 days; type: functional, organism-based; set-up: dose 45 mg/kg; conditions: A/WSN/1933(H1N1); outline: as §1
[4] = test system: Mus musculus; assay: Toxicity against oseltamivir-resistant Influenza A/WSN/33 (H1N1) virus expressing neuraminidase H274Y mutant gene infected BALB/c mouse assessed as weight loss at 45 mg/kg, im administered as single dose and measured after 6 days; type: organism-based; set-up: dose 45 mg/kg, route intramuscular; conditions: in vivo, 144 h
Outline: (§2)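 Male BALB/c mice, groups of 12, received IM drug at 50 mg/ml in pH 3.0 buffered saline, starting 1 h before intranasal infection with 8 × 10^3 PFU of recombinant virus. Body weight was monitored daily for 14 days. Mean weight loss was compared across regimens by one-way ANOVA, with uninfected PBS-treated mice as reference.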

[5] = test system: Mus musculus; assay: Toxicity against oseltamivir-resistant Influenza A/WSN/33 (H1N1) virus expressing neuraminidase H274Y mutant gene infected BALB/c mouse assessed as weight loss at 90 mg/kg, im administered as single dose and measured after 14 days; type: organism-based; set-up: dose 90 mg/kg, route intramuscular; conditions: in vivo, 336 h; outline: as §2
[6] = test system: Mus musculus; assay: Toxicity against oseltamivir-resistant Influenza A/WSN/33 (H1N1) virus expressing neuraminidase H274Y mutant gene infected BALB/c mouse assessed as weight loss at 45 mg/kg, im once daily for 5 days measured after 14 days; type: organism-based; set-up: dose 45 mg/kg, route intramuscular; conditions: in vivo, 336 h; outline: as §2
[7] = test system: Influenza A virus; assay: Antiviral activity against oseltamivir-resistant Influenza A/WSN/33 (H1N1) virus expressing neuraminidase H274Y mutant gene infected in BALB/c mouse assessed as log reduction in lung viral titer at 45 mg/kg, im administered as single dose and measured after 4 days; type: functional, A/WSN/1933(H1N1); conditions: route intramuscular
Outline: (§3)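 Male BALB/c mice received IM drug at 50 mg/ml in pH 3.0 buffered saline, starting 1 h before intranasal infection with 8 × 10^3 PFU of recombinant virus. Subgroups of 4 were sacrificed on day 4. Lungs were homogenized in 2 ml PBS with antibiotics and spun at 600 × g for 10 min. Supernatants were plaque-titrated on MDBK cells in triplicate. Comparison to untreated infected mice used a two-tailed unpaired t test.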

[8] = test system: Influenza A virus; assay: Antiviral activity against oseltamivir-resistant Influenza A/WSN/33 (H1N1) virus expressing neuraminidase H274Y mutant gene infected in BALB/c mouse assessed as log reduction in lung viral titer at 90 mg/kg, im administered as single dose and measured after 4 days; type: functional, A/WSN/1933(H1N1); conditions: route intramuscular; outline: as §3
[9] = test system: Influenza A virus; assay: Antiviral activity against oseltamivir-resistant Influenza A/WSN/33 (H1N1) virus expressing neuraminidase H274Y mutant gene infected in BALB/c mouse assessed as log reduction in lung viral titer at 45 mg/kg, im once daily for 5 days; type: functional, A/WSN/1933(H1N1); conditions: route intramuscular; outline: as §3

CCC(CC)[C@H](NC(C)=O)[C@@H]1[C@H](O)[C@@H](C(=O)O)C[C@H]1NC(=N)N [PERAMIVIR ANHYDROUS]
Activity [1]: inactive | Activity [2]: inactive | Activity [3]: inactive | Activity [4]: Toxic | Activity [5]: Non-toxic | Activity [6]: Non-toxic | FC [7]: 1.5 | FC [8]: 1.5 | FC [9]: 1.5
